The values below come from ChEMBL document CHEMBL3286184, “Antiplasmodial activity of synthetic ellipticine derivatives and an isolated analog” (Bioorg Med Chem Lett, 2014).

Experiment [1] deals with Plasmodium falciparum. The experiment can be described thus: Antiplasmodial activity against Plasmodium falciparum. It is filed as functional, organism-based. In outline: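 P. falciparum (K1 and 3D7) kept in continuous Trager–Jensen culture and tested at 1–2% initial parasitemia and 3% hematocrit. DMSO stocks (5 mg/mL) were diluted in complete medium across a 100–0.006 range and tested in triplicate for 48 h at 37°C. Growth was read by optical microscopy as IGP% = 100[1 − (parasitemia with sample / untreated control parasitemia)].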

Experiment [2] concerns Plasmodium falciparum. The experiment can be described thus: Antiplasmodial activity against multi-drug resistant Plasmodium falciparum K1 in human erythrocytes assessed as growth inhibition after 48 hrs by optical microscopy. It is filed as functional, organism-based. The note with it: K1, 48 h. In outline: (§1)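 Parasites were kept in continuous culture by the Trager and Jensen method. The microtest used 1–2% initial parasitemia and 3% hematocrit. Samples came from 5 mg/mL DMSO stocks, serially diluted in complete medium and added to parasitized red cells in triplicate. Plates were incubated 48 h at 37°C and read by optical microscopy. Growth inhibition % = 100[1 − (parasitemia with sample/parasitemia of untreated controls)].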

Experiment [3] has as its system Plasmodium falciparum. The experiment is described as follows: Antiplasmodial activity against drug susceptible Plasmodium falciparum 3D7 NF54 isolate in human erythrocytes assessed as growth inhibition after 48 hrs by optical microscopy. The experiment is classed as functional, organism-based. The conditions noted are these: 3D7 NF54, 48 h. In outline: as §1
Experiment [4] in a line: Cytotoxicity against mouse macrophages after 18 hrs by MTT assay. The conditions noted are these: Macrophage. The experiment is classed as cell-based. For orientation: Tetrazolium dyes change colour on reduction, which living cells bring about.
Experiment [5] deals with Plasmodium berghei. The experiment is described as follows: Antimalarial activity against Plasmodium berghei infected in mouse assessed as suppression of parasitemia at 10 mg/kg, po by Peters 4 day suppressive test. The experiment is classed as functional. The note with it: 96 h.
Experiment [6] concerns Plasmodium berghei. The experiment is described as follows: Antimalarial activity against Plasmodium berghei infected in mouse assessed as mouse mean survival time at 50 mg/kg, po. It is filed as functional.
A short description of experiment [7]: Selectivity index, ratio of IC50 for mouse macrophages to IC50 for Plasmodium falciparum.
In experiment [8] the test system is Plasmodium berghei. The experiment is described as follows: Antimalarial activity against Plasmodium berghei infected in mouse assessed as suppression of parasitemia at 50 mg/kg, po after 5 to 7 days. It is filed as functional.
Experiment [9] has as its system Plasmodium berghei. The experiment is described as follows: Antimalarial activity against Plasmodium berghei infected in mouse assessed as suppression of parasitemia at 10 mg/kg, po after 5 to 7 days. The experiment is classed as functional.
Experiment [10] relates to MRC5. The experiment can be described thus: Cytotoxicity against human MRC5 cells after 48 hrs by Alamar blue assay. It is filed as cell-based. The note with it: MRC5, 48 h. In outline: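 MRC-5 fetal lung fibroblasts were grown in DMEM with 10% FBS, 2 mM glutamine and penicillin/streptomycin at 37°C under 5% CO2, seeded at 10^4 cells/well, and dosed with DMSO-dissolved compounds after 24 h for 48 h. Negative controls had 0.1% DMSO. Alamar Blue was added 2 h before the end, with fluorescence read at 530–560 nm excitation and 590 nm emission.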
In general terms: Alamar Blue is a resazurin reagent that responds to reducing activity.

For experiment [11], the system named is Plasmodium berghei. The experiment can be described thus: Antimalarial activity against Plasmodium berghei infected in mouse assessed as total elimination of parasitemia at 50 mg/kg, po after 5 to 7 days. It is filed as functional, organism-based. Further details: dose 50 mg/kg.

Broadly, the IC50 is the concentration that inhibits the measured activity by half. Usually inhibition in vivo stands for how much of the control response was suppressed.

Counter-ions that a name gives are not always drawn. Activity calls are given as the source filed them. The rule behind the calls is not given here.

For the compound `Cc1c2ccncc2c(C)c2c1[nH]c1ccccc12` [ELLIPTECINE], the 50% inhibitory concentration (IC50) in experiment [1] (Plasmodium falciparum) is 1.13 µM; in experiment [2] it was 0.81 µM; in experiment [3] it was 0.35 µM; in experiment [4], above 140 µM. Besides, in experiment [5], the inhibition in vivo at 10 mg/kg is 70%. Further, in experiment [6], the MST is above 40 days. The “Ratio IC50” value in experiment [7] is above 290.

Compound `CCN(CC)CCCC(C)Nc1ccnc2cc(Cl)ccc12` (stereo not drawn) [CHLOROQUINE PHOSPHATE] had an IC50 in experiment [4] above 140 µM.

With `C=C[C@H]1CN2CC[C@H]1C[C@H]2[C@H](O)c1ccnc2ccc(OC)cc12` [QUININE SULFATE], the IC50 in [2] is 0.12 µM; in experiment [3] it was 0.15 µM; in experiment [4] it was above 140 µM.

The compound `COc1ccc2[nH]c3c(C)c4ccncc4c(C)c3c2c1` showed an IC50 in [1] (Plasmodium falciparum) of 1.15 µM.

With `Cc1nccc2c(C)c3[nH]c4ccccc4c3cc12`, the inhibition in vivo at 50 mg/kg in [8] came to 90%. In addition, the IC50 was 1.2 µM in experiment [3] and above 140 µM in [4]. The inhibition in vivo at 10 mg/kg in [9] is 48%. In [7], the “Ratio IC50” value is above 290.

In turn, `Cc1c2c(c(C)c3c1[nH]c1ccccc13)C=NCC2` showed an IC50 in [1] (Plasmodium falciparum) of 1.01 µM.

As for `Cc1c2ccncc2c(C)c2c1[nH]c1c([N+](=O)[O-])cccc12`, the values for the IC50 in experiment [2], in experiment [10] and in [3] were 13 µM, above 50 mg/L and 17 µM, respectively.

As for `Cc1c2c(c(C)c3c1[nH]c1ccccc13)CN(C)CC2`, the IC50 is 4.2 µM in experiment [2], above 50 mg/L in experiment [10] and 13 µM in experiment [3].

For `Cc1c2ccncc2c(C)c2c1[nH]c1ccc(O)cc12`, in experiment [1] (Plasmodium falciparum), the IC50 turned out to be 0.3 µM.

Consider `Cc1c2ccncc2c(C)c2c1[nH]c1ccccc12` [listing 1 of 2 here], for which the inhibition entry in experiment [11] is “Active”.

Regarding `Cc1c2ccncc2c(C)c2c1[nH]c1ccc([N+](=O)[O-])cc12`, the IC50 in experiment [2] was 0.55 µM.

With `Cc1c2ccncc2c(C)c2c1[nH]c1ccccc12` [listing 2 of 2 here], half-maximal inhibition in [1] (IC50) required 0.6 µM.
